Assays:
[1] = AUC ( 0 to infinity) in Sprague-Dawley rat at 30 mg/kg, po measured upto 24 hrs by LC-MS/MS analysis; assay type: ADME, organism-based; parameters: dose 30 mg/kg, time infinity, route oral; details: in vivo
Outline: (§1)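 Male SD rats (N = 3), single oral 30 mg/kg in PEG200/DMA (9:1, v/v). Blood from retrobulbar vein at 0–24 h; heparinized plasma, protein precipitation with methanol, LC-MS/MS quantitation; parameters by non-compartmental analysis.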

[2] = molecular target: T1, Androgen receptor (Homo sapiens) (UniProt P10275); assay: Antagonist activity at androgen receptor in human VCaP cells assessed as inhibition of R1881-induced FKBP5 mRNA expression after 24 hrs by qRT-PCR analysis; assay type: cell-based
T1 sequence (whole entry): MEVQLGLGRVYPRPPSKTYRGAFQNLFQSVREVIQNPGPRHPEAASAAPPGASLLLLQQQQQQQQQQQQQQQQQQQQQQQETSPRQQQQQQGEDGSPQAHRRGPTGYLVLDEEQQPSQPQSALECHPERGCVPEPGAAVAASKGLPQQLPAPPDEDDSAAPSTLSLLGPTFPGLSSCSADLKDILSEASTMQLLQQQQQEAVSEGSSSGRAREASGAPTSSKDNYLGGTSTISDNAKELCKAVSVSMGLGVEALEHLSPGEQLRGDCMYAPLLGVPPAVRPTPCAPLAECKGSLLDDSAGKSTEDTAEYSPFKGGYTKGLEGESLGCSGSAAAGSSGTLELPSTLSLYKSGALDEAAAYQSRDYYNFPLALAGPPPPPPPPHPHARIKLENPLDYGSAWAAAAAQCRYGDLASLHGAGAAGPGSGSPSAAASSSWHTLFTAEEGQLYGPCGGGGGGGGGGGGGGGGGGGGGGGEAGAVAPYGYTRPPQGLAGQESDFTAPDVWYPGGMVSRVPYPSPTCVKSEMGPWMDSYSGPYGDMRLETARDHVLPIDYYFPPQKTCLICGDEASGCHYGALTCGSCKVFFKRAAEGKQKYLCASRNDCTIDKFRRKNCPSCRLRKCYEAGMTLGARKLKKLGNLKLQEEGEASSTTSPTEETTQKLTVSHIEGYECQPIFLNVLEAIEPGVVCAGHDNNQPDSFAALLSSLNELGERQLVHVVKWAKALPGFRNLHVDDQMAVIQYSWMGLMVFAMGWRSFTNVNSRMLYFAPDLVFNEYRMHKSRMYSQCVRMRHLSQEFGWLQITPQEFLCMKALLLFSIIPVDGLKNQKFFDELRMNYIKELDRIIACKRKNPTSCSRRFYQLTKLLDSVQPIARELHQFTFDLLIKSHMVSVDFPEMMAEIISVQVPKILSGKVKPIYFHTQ
Outline: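 VCaP cells held 48 h in DMEM with 5% charcoal-stripped FBS, then 24 h with compound plus 0.2 nM R1881. TRIzol RNA extraction, cDNA synthesis, qRT-PCR for the target mRNA normalized to GAPDH; mean ± SD, n = 3.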

[3] = system: VCaP; assay: Antitumor activity against human VCaP cells xenografted in BALB/c nude mouse assessed as inhibition of tumor growth at 30 mg/kg, po qd administered for 40 days relative to control; assay type: functional; details: Mus musculus, VCaP, po, 960 h; read-out: TGI
Outline: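 Male BALB/c nude mice, 5 weeks old, s.c. 1 × 10^7 VCaP cells in DMEM/Matrigel (1:1). Castrated under Nembutal at 150–200 mm3 and randomized (n = 8–10). Once tumors regrew to 200–350 mm3, oral 30 mg/kg qd for 40 days. TGI = [1 − (T − T0)/(C − C0)] × 100 from mean tumor volumes on first and last treatment days.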

[4] = molecular target: T2, Androgen receptor (Homo sapiens, UniProt P10275); assay type: cell-based, LNCaP
T2 sequence (P10275 whole entry): T1 sequence (whole entry)

[5] = Half life in Sprague-Dawley rat at 30 mg/kg, po measured upto 24 hrs by LC-MS/MS analysis; assay type: ADME, organism-based; details: in vivo; outline: as §1
[6] = Antiproliferative activity against human LNCaP-AR cells assessed as reduction in cell viability incubated for 6 days by CCK8 assay; assay type: functional, cell-based; details: 144 h
Outline: (§2)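 Cells seeded (2×10^4 per well for VCaP, 1–3×10^3 for the others) and compound added after 24 h as a 9-point, 3-fold serial dilution. Exposure 6 days, then CCK-8 for 1–4 h and absorbance at 450 nm. IC50 from curve fit, mean of at least two independent experiments run in duplicate.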

[7] = molecular target: T1, Androgen receptor (Homo sapiens); assay: Potency index, ratio of IC50 for enzalutamide to IC50 for compound for competitive displacement of [3H]R1881 from human AR expressed in LNCaP cells incubated for 24 hrs by scintillation counting method based radioligand competitive binding assay; assay type: cell-based
[8] = AUC (0 to t) in Sprague-Dawley rat at 30 mg/kg, po measured upto 24 hrs by LC-MS/MS analysis; assay type: ADME, organism-based; parameters: time < 24 hr, dose 30 mg/kg, route oral; details: in vivo
[9] = Toxicity in BALB/c nude mouse xenografted with human VCaP cells assessed as weight loss at 30 mg/kg, po qd administered for 40 days relative to control; assay type: organism-based; details: in vivo, 960 h
[10] = Tmax in Sprague-Dawley rat at 30 mg/kg, po measured upto 24 hrs by LC-MS/MS analysis; assay type: ADME, organism-based; details: in vivo; outline: as §1
[11] = system: PC-3; assay: Antiproliferative activity against human PC3 cells assessed as reduction in cell viability incubated for 6 days by CCK8 assay; assay type: functional, cell-based; details: PC-3, 144 h; outline: as §2
[12] = molecular target: T3, Steroid 17-alpha-hydroxylase/17,20 lyase (Homo sapiens, UniProt P05093); assay: Inhibition of C-myc/DDK tagged human CYP17A1 expressed in HEK293T cells assessed as reduction in formation of 17-OHP at 10 uM incubated for 30 mins by LC-MS/MS analysis; assay type: cell-based; details: 0.5 h, 10 µM
T3 sequence (P05093 whole entry): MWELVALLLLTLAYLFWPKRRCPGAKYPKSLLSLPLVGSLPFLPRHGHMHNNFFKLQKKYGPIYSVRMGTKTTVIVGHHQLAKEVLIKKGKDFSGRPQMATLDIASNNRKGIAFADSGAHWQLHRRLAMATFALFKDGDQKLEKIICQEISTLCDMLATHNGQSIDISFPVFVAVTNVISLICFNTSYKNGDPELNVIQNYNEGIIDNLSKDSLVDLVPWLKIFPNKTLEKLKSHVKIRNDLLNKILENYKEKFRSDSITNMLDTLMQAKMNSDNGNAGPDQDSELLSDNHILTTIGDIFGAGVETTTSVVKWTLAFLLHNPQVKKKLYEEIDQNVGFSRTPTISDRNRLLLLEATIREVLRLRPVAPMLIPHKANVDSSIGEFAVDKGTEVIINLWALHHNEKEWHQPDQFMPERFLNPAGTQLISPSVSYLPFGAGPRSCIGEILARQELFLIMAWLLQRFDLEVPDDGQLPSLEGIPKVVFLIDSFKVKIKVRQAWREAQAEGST
Outline: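 CYP17A1 activity measured as 17α-hydroxyprogesterone formation in 50 mM Tris pH 7.4, 5 mM MgCl2. Incubation 30 min at 37 °C, quenched with 20% trichloroacetic acid; product quantified by LC-MS/MS. Mean ± SD, n = 2.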

[13] = Cmax in Sprague-Dawley rat at 30 mg/kg, po measured at 0.5 hrs by LC-MS/MS analysis; assay type: ADME, organism-based; parameters: dose 30 mg/kg, route oral; details: in vivo; outline: as §1

AUC(0-inf) [1]: 4060 ng·h/mL | Activity [2]: Dose-dependent effect | IC50 [4]: 641 nM | half-life [5]: 4.4 h | Ratio IC50 [7]: 8 | AUC(0-t) at 24 h [8]: 4040 ng·h/mL | Tmax [10]: 0.5 h | IC50 [11]: 23300 nM | inhibition (INH) [12]: Not Active | Cmax [13]: 2320 ng/mL
Structure (SMILES): Cc1ccc(-c2c(C)noc2C)cc1Nc1ccc(C#N)c(Cl)c1
inhibition in vivo at 30 mg/kg [3]: 44.7% | IC50 [6]: 430 nM | Activity [9]: Non-Toxic
